Reference: PMC7931189 (ACS Omega, 2021)
Entries after “also recorded” stand apart in the source; their conditions may differ.

Key:
[1] = system: human colorectal carcinoma cells (HCT-116); experiment: Antiproliferative activity by the MTT assay, HCT-116; assay type: cell-based; settings: for IC50: Homo sapiens, HCT-116, 48 h, read-out: IC50 HCT-116; for inhibitory action on HCT-116 cells: MTT, 48 h post treatment, result in words
Outline: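 HCT-116 cells grown in DMEM with L-glutamine, fetal bovine serum, selenium chloride and penicillin-streptomycin; exposed to test compound at 0.06–0.7 mg/mL for 48 h, untreated wells as control. MTT (5.0 mg/mL) added for 4 h, then DMSO; absorbance read at 570 nm. Percent viability calculated relative to control; one-way ANOVA with Student's t-test for p-values.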

[2] = system: HCT-116 cells; experiment: Nuclear DNA staining; assay type: cell-based, human; settings: 0.1 mg/mL, 48 h, compared to nontreated control
Outline: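 HCT-116 cells exposed to test compound at 0.1 mg/mL for 48 h alongside untreated controls. Cells then fixed in 4% paraformaldehyde, permeabilised with Triton X-100 in PBS and stained with DAPI. Nuclei imaged by confocal scanning microscopy at 200× magnification and scored for loss of staining, condensation and disintegration.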

SMILES	IC50 [1]	inhibitory action on HCT-116 cells [1]	nuclear staining / nuclear disintegration of DAPI stained HCT-116 cells [2]
CC(C)(C(=O)O)C(O)c1ccc(Cl)cc1 (stereo not shown) [compound 1, 3-(4-chlorophenyl)-3-hydroxy-2,2-dimethylpropanoic acid]	1270 ± 40 µM	showed inhibitory activities	
CC(C)(C(=O)NN)C(O)c1ccc(Cl)cc1 (stereo not shown) [compound 2, 3-(4-chlorophenyl)-3-hydroxy-2,2-dimethylpropanehydrazide]	1650 ± 60 µM	showed inhibitory activities	
CN(C)c1ccc(C=NNC(=O)C(C)(C)C(O)c2ccc(Cl)cc2)cc1 (stereo not shown) [compound 3, 3-(4-chlorophenyl)-N′-(4-(dimethylamino)benzylidene)-3-hydroxy-2,2-dimethylpropanehydrazide]	267 ± 30 µM	showed inhibitory activities	significant loss (arrows) of staining; also recorded: significant loss of nuclear staining
